Reference: ChEMBL document CHEMBL3272118, “Structure and tumor-promoting activity of analogues of anthralin (1,8-dihydroxy-9-anthrone)” (J Med Chem, 1978)

Columns and labels:
[1] = tested on: Mus musculus; experiment: Toxicity in ICR/Ha Swiss mouse assessed as median survival time at 80 ug administered three times a week; format: organism-based; conditions: in vivo
[2] = tested on: Mus musculus; experiment: Tumor promoting activity in ICR/Ha Swiss mouse at 80 ug administered three times a week measured for 521 days; format: ADME, organism-based; conditions: in vivo, 12504 h
[3] = tested on: Mus musculus; experiment: Tumor promoting activity in ICR/Ha Swiss mouse at 124 ug administered three times a week measured for 370 days; format: ADME, organism-based; conditions: in vivo, 8880 h
How it was run: (§1)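 Two-stage carcinogenesis on clipped backs of female ICR/Ha Swiss mice (8 weeks, ectromelia-vaccinated): one subcarcinogenic topical dose of 7,12-dimethylbenz[a]anthracene, then repeated skin application of test agent, dosed equimolar to anthralin except where toxicity required lower, for 370 days. Tumors >1 mm persisting ≥30 days counted; carcinomas confirmed histologically at autopsy.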

[4] = tested on: Mus musculus; experiment: Tumor promoting activity in ICR/Ha Swiss mouse at 80 ug administered three times a week measured for 370 days; format: ADME, organism-based; conditions: in vivo, 8880 h; how it was run: as §1
[5] = tested on: Mus musculus; experiment: Tumor promoting activity in ICR/Ha Swiss mouse at 85 ug administered three times a week measured for 370 days; format: ADME, organism-based; conditions: in vivo, 8880 h; how it was run: as §1
[6] = tested on: Mus musculus; experiment: Tumor promoting activity in ICR/Ha Swiss mouse at 76 ug administered three times a week measured for 370 days; format: ADME, organism-based; conditions: in vivo, 8880 h; how it was run: as §1
[7] = tested on: Mus musculus; experiment: Tumor promoting activity in ICR/Ha Swiss mouse at 228 ug administered three times a week measured for 370 days; format: ADME, organism-based; conditions: in vivo, 8880 h; how it was run: as §1
[8] = tested on: Mus musculus; experiment: Tumor promoting activity in ICR/Ha Swiss mouse at 300 ug administered three times a week measured for 521 days; format: ADME, organism-based; conditions: in vivo, 12504 h
How it was run: (§2)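 Female ICR/Ha Swiss mice, 8 weeks old, vaccinated against ectromelia, backs clipped. Repeated skin application after a single subcarcinogenic dose of 7,12-dimethylbenz[a]anthracene. Groups of twenty mice; test ran 521 days; median survival time recorded. Tumors >1 mm persisting ≥30 days counted; autopsy with histological confirmation.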

[9] = tested on: Mus musculus; experiment: Toxicity in ICR/Ha Swiss mouse assessed as median survival time at 300 ug administered three times a week; format: organism-based; conditions: in vivo; how it was run: as §2
[10] = tested on: Mus musculus; experiment: Tumor promoting activity in ICR/Ha Swiss mouse at 75 ug administered three times a week measured for 370 days; format: ADME, organism-based; conditions: in vivo, 8880 h; how it was run: as §1
[11] = tested on: Mus musculus; experiment: Tumor promoting activity in ICR/Ha Swiss mouse at 136 ug administered three times a week measured for 370 days; format: ADME, organism-based; conditions: in vivo, 8880 h; how it was run: as §1
[12] = tested on: Mus musculus; experiment: Tumor promoting activity in ICR/Ha Swiss mouse at 15 ug administered three times a week measured for 370 days; format: ADME, organism-based; conditions: in vivo, 8880 h; how it was run: as §1
[13] = Metal chelating activity of the compound assessed as stability constant of metal chelate at 2 to 9 x 10^-5 M using Ca2+; format: physicochemical
How it was run: (§3)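 Stability constants by the Rossotti and Rossotti spectrophotometric method in dimethyl sulfoxide: eight solutions of anthralin from 2.0×10^-5 to 9.0×10^-5 M with metal acetate at matching concentrations, spectra read 400–650 nm at 25 °C.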

[14] = Metal chelating activity of the compound assessed as stability constant of metal chelate at 2 to 9 x 10^-5 M using Zn2+; format: physicochemical; how it was run: as §3
[15] = Metal chelating activity of the compound assessed as stability constant of metal chelate at 2 to 9 x 10^-5 M using Mg2+; format: physicochemical; how it was run: as §3
[16] = Metal chelating activity of the compound assessed as stability constant of metal chelate at 2 to 9 x 10^-5 M using Mn2+; format: physicochemical; how it was run: as §3
[17] = Metal chelating activity of the compound assessed as metal-compound complex formation using copper; format: physicochemical
How it was run: (§4)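 Chelates prepared by adding 0.5 molar equiv of metal acetate in anhydrous ethanol to the ligand (2.0 mmol) dissolved in warm anhydrous ethanol. Metal:ligand ratio in dimethyl sulfoxide by Job's continuous variation: ligand (DHAQ 1.0×10^-4 M or anthralin 2.0×10^-4 M) and equimolar metal acetate mixed in nine solutions at ligand mole fractions 0.1–0.9, spectra recorded 400–650 nm.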

[18] = Metal chelating activity of the compound assessed as stability constant of metal chelate at 2 to 9 x 10^-5 M using copper; format: physicochemical; how it was run: as §3
[19] = Metal chelating activity of the compound assessed as stability constant of metal chelate at 1 to 4.5 x 10^-5 M using copper; format: physicochemical
How it was run: (§5)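 Spectrophotometric method of Rossotti and Rossotti in dimethyl sulfoxide: eight solutions of DHAQ from 1.0×10^-5 to 4.5×10^-5 M with metal acetate at the same concentrations, absorption spectra recorded 400–650 nm at 25 °C, stability constants calculated from these.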

[20] = Metal chelating activity of the compound assessed as metal-compound complex formation using Mg2+; format: physicochemical; how it was run: as §4
[21] = Metal chelating activity of the compound assessed as stability constant of metal chelate at 1 to 4.5 x 10^-5 M using Mg2+; format: physicochemical; how it was run: as §5
[22] = Metal chelating activity of the compound assessed as stability constant of metal chelate at 1 to 4.5 x 10^-5 M using Zn2+; format: physicochemical; how it was run: as §5
[23] = Metal chelating activity of the compound assessed as metal-compound complex formation using Mn2+; format: physicochemical; how it was run: as §4
[24] = Metal chelating activity of the compound assessed as stability constant of metal chelate at 1 to 4.5 x 10^-5 M using Mn2+; format: physicochemical; how it was run: as §5
[25] = Metal chelating activity of the compound assessed as metal-compound complex formation using Ca2+; format: physicochemical; how it was run: as §4
[26] = Metal chelating activity of the compound assessed as stability constant of metal chelate at 1 to 4.5 x 10^-5 M using Ca2+; format: physicochemical; how it was run: as §5
[27] = Metal chelating activity of the compound assessed as metal-compound complex formation using zinc; format: physicochemical; how it was run: as §4
[28] = tested on: Mus musculus; experiment: Tumor promoting activity in ICR/Ha Swiss mouse at 62 ug administered three times a week measured for 370 days; format: ADME, organism-based; conditions: in vivo, 8880 h
How it was run: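 Female ICR/Ha Swiss mice, ectromelia-vaccinated, started at 8 weeks, backs clipped the day before treatment. Single subcarcinogenic topical dose of 7,12-dimethylbenz[a]anthracene, then repeated skin applications at doses equimolar to the positive-control promoter, over 370 days. Tumors >1 mm persisting ≥30 days were counted cumulatively and confirmed on H&E histology at autopsy. Controls received test compound alone or no treatment.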

O=C1c2ccccc2Cc2cccc(O)c21
MST [1]: 391 days
Activity [2]: Toxic

CC(=O)Oc1cccc2c1C(=O)c1c(cccc1OC(C)=O)C2
Activity [3]: Toxic

O=C1c2ccccc2Cc2ccc(O)c(O)c21
Activity [4]: Non-toxic

O=C1c2c(O)cccc2C(O)c2cccc(O)c21
Activity [5]: Non-toxic

CC(=O)Oc1cccc2c1C(=O)C=CC2=O
Activity [6]: Toxic

CCCCCCCCCCCCCC(=O)Oc1cccc2c1C(=O)c1c(cccc1OC(=O)CCCCCCCCCCCCC)C2
Activity [7]: Non-toxic

CCCCCCCCCCCCCC(=O)C1c2cccc(O)c2C(=O)c2c(O)cccc21
Activity [8]: Toxic
MST [9]: 423 days

O=C1c2ccccc2Cc2cc(O)c(O)cc21
Activity [4]: Non-toxic

Oc1cc2cc3ccccc3cc2cc1O
Activity [10]: Non-toxic

Oc1cccc2cc3ccccc3cc12
MST [1]: 474 days
Activity [2]: Toxic

Oc1cccc2cc3cccc(O)c3cc12
Activity [10]: Non-toxic

O=C1CCCc2cc3cccc(O)c3c(O)c21
Activity [4]: Non-toxic

Oc1cccc2c1Cc1c(O)cccc1C2
Activity [4]: Non-toxic

CCCCCCCCCCCCCC(=O)Oc1cccc2c1C(=O)C=CC2=O
Activity [11]: Non-toxic

CC(=O)C1c2cccc(O)c2C(=O)c2c(O)cccc21
Activity [12]: Toxic

O=C(c1ccccc1O)c1ccccc1O [2,2'-DIHYDROXYBENZPHENONE]
Activity [10]: Non-toxic

O=C1c2c(O)cccc2Cc2cccc(O)c21 [ANTHRALIN]
log K [13]: 9.06
log K [14]: 9.23
log K [15]: 9.16
log K [16]: 9.19
Activity [17]: Active
log K [18]: 9.56

O=C1c2cccc(O)c2C(=O)c2c(O)cccc21 [DANTHRON]
log K [19]: 5.77
Activity [20]: Active
log K [21]: 5.53
log K [22]: 5.62
Activity [17]: Active
Activity [23]: Active
log K [24]: 5.58
Activity [25]: Active
log K [26]: 10.03
Activity [27]: Active

O=C1C=CC(=O)c2c(O)cccc21 [JUGLONE]
Activity [28]: Toxic
